Results on 1 compound are retold here after BindingDB's records for doi:10.1021/jm100027p (Emory University, 2010).

Each structure is given as a SMILES string.

One test has as its target Glutamate receptor 1 (Rattus norvegicus, UniProt P19490). Nature of the test: Antagonist activity at rat recombinant GLuR1 expressed in Xenopus oocytes assessed as inhibition of glutamate-induced current by two-electrode voltage-clamp electrophysiology. The method, boiled down: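 Two-electrode voltage clamp at −40 mV on Xenopus oocytes expressing rat GluR1, perfused with 90 NaCl, 1.0 KCl, 0.5 BaCl2, 0.005 EDTA, 10 HEPES (mM), pH 7.4, 23°C; activated by 100 μM glutamate. From 20 mM DMSO stocks, 5-7 concentrations, ≥4 oocytes each. Hill fit to mean composite curves normalized to control, minimum usually fixed at 0. Response >75% at 100 μM reported as >300 μM.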
On the technique in general: Two-electrode voltage clamp holds a large cell at a set potential and records current.

The target in test [1] is Glutamate receptor ionotropic, NMDA 1/2B (Rattus norvegicus, UniProt Q00960+P35439). Nature of the test: Antagonist activity at rat recombinant NR1-NR2B receptor expressed in Xenopus oocytes at holding potential of -40mV by two-electrode voltage-clamp electrophysiology. The method, boiled down:
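Oocytes expressed rat NR1-1a/NR2B and were held at −40 mV, 23°C, pH 7.4 HEPES-buffered saline. Currents were activated by 100 μM glutamate plus 30 μM glycine. 5-7 inhibitor concentrations were tested, ≥4 oocytes each, normalized to control. IC50 came from Hill fits, minimum fixed at 0 unless indicated. Responses >75% of control at 100 μM were reported as >300 μM.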

The target of test [2] is Glutamate receptor ionotropic, NMDA 1/2A (Rattus norvegicus, UniProt Q00959+P35439). Nature of the test: Antagonist activity at rat recombinant NR1-NR2A receptor expressed in Xenopus oocytes at holding potential of -40mV by two-electrode voltage-clamp electrophysiology. In a few lines:
(§1)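 Oocytes expressing rat NR1-1a with NR2A, NR2B, NR2C or NR2D, clamped at −40 mV in Ba2+/HEPES recording solution pH 7.4, 23°C. Current evoked by 100 μM glutamate plus 30 μM glycine. Final DMSO 0.05-0.5%, 5-7 inhibitor concentrations, ≥4 oocytes each. IC50 from Hill fit of normalized mean composite data. […] Some NR2A oocytes given BAPTA-AM or K-BAPTA.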

Test [3] addresses Glutamate receptor ionotropic, NMDA 1/2C (Rattus norvegicus, UniProt Q00961+P35439). Nature of the test: Antagonist activity at rat recombinant NR1-NR2C receptor expressed in Xenopus oocytes at holding potential of -40mV by two-electrode voltage-clamp electrophysiology. The method, boiled down:
as §1

Sequence of Glutamate receptor ionotropic, NMDA 1/2B (Q00960 whole entry, other chains not shown): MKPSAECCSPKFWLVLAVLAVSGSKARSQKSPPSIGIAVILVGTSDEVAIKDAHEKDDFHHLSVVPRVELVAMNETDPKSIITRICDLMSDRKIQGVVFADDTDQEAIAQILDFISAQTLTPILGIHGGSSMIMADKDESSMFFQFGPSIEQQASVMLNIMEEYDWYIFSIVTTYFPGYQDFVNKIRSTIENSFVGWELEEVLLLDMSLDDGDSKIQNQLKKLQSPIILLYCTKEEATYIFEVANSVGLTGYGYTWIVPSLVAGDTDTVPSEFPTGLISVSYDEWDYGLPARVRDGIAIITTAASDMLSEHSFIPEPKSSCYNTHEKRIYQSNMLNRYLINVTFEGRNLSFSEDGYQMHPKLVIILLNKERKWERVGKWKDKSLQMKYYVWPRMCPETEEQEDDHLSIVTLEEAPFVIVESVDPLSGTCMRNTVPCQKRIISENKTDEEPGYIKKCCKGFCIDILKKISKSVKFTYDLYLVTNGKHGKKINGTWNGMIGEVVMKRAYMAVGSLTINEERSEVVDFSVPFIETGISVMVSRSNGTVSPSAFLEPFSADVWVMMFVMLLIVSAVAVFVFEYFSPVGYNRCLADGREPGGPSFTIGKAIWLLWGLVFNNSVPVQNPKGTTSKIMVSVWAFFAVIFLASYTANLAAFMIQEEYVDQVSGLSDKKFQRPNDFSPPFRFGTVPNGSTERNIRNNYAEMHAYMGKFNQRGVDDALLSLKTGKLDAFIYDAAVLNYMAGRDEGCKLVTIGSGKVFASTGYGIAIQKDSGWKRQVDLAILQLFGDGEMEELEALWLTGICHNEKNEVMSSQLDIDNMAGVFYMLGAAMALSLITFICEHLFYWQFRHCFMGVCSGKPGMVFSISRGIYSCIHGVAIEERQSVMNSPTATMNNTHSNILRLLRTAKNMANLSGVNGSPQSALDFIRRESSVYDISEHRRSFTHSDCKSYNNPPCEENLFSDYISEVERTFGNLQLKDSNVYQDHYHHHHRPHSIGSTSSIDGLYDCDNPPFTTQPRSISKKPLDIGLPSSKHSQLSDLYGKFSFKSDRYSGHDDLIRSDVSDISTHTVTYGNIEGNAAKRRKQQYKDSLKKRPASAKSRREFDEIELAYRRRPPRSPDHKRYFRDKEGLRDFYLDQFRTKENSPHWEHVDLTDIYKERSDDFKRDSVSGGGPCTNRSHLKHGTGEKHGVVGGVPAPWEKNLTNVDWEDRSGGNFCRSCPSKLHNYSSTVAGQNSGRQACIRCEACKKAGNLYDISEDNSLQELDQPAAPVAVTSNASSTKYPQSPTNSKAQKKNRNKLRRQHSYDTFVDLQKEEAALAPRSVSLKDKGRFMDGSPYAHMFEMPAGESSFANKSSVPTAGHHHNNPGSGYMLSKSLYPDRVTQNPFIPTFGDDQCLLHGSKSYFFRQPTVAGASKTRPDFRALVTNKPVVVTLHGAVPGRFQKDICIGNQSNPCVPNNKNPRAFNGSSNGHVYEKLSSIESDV
Sequence of Glutamate receptor 1 (P19490 whole entry, the tested form may be a part): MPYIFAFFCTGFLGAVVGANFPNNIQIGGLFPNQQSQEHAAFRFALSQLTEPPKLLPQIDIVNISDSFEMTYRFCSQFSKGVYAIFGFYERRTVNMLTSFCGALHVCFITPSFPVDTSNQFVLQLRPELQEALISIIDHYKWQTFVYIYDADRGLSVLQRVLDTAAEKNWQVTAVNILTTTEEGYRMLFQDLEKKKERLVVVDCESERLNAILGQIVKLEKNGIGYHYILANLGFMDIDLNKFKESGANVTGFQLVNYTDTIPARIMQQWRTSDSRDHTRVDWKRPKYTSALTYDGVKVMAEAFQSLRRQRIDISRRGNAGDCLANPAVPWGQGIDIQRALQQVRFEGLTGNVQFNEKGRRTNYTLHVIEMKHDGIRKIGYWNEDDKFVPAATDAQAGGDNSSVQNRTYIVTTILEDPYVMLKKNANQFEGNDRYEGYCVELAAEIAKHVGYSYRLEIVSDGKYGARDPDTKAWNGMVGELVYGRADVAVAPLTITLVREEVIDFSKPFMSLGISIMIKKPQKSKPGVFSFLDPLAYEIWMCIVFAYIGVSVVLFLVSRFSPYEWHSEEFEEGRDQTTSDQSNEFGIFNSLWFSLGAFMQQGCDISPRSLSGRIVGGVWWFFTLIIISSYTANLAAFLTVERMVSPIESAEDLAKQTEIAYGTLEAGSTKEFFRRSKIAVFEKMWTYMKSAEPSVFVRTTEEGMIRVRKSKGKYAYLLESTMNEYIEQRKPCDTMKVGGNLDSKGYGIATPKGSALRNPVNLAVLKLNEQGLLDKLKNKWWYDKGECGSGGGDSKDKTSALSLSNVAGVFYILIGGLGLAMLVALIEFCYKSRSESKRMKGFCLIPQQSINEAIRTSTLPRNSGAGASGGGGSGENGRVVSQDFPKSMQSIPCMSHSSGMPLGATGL
Sequence of Glutamate receptor ionotropic, NMDA 1/2C (Q00961 whole entry, other chains not shown): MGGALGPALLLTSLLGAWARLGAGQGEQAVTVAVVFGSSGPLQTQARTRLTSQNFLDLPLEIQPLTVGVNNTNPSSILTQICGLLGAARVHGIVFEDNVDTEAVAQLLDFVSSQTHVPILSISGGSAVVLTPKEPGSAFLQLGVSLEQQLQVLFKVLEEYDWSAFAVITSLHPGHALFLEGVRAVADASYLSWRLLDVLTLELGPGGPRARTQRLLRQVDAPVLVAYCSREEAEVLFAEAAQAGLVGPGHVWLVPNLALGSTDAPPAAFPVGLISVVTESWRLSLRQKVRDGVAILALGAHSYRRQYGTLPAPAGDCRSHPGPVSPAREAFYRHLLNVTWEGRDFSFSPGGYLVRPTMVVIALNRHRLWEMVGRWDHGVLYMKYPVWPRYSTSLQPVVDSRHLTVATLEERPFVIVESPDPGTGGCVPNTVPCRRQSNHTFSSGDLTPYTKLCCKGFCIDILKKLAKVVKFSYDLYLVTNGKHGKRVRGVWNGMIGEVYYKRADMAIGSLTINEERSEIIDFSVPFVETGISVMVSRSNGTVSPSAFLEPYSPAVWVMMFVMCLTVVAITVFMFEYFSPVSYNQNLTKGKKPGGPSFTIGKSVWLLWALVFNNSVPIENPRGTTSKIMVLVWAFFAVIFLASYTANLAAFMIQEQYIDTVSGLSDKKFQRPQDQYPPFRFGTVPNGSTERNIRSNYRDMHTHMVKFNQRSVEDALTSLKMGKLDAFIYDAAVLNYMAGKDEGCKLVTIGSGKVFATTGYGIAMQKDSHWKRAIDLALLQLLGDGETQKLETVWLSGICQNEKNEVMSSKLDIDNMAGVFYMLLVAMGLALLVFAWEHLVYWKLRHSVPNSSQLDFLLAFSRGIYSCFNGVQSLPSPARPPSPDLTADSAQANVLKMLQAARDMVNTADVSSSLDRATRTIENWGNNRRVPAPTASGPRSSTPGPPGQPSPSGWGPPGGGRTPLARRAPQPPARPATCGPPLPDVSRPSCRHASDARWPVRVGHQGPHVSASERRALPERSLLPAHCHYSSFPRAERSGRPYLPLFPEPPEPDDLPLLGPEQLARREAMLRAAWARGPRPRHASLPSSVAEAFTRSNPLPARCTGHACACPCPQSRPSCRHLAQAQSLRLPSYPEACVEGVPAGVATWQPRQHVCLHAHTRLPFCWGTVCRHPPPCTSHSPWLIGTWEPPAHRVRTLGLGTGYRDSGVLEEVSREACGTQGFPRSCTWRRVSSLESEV
Sequence of Glutamate receptor ionotropic, NMDA 1/2A (Q00959 whole entry, other chains not shown): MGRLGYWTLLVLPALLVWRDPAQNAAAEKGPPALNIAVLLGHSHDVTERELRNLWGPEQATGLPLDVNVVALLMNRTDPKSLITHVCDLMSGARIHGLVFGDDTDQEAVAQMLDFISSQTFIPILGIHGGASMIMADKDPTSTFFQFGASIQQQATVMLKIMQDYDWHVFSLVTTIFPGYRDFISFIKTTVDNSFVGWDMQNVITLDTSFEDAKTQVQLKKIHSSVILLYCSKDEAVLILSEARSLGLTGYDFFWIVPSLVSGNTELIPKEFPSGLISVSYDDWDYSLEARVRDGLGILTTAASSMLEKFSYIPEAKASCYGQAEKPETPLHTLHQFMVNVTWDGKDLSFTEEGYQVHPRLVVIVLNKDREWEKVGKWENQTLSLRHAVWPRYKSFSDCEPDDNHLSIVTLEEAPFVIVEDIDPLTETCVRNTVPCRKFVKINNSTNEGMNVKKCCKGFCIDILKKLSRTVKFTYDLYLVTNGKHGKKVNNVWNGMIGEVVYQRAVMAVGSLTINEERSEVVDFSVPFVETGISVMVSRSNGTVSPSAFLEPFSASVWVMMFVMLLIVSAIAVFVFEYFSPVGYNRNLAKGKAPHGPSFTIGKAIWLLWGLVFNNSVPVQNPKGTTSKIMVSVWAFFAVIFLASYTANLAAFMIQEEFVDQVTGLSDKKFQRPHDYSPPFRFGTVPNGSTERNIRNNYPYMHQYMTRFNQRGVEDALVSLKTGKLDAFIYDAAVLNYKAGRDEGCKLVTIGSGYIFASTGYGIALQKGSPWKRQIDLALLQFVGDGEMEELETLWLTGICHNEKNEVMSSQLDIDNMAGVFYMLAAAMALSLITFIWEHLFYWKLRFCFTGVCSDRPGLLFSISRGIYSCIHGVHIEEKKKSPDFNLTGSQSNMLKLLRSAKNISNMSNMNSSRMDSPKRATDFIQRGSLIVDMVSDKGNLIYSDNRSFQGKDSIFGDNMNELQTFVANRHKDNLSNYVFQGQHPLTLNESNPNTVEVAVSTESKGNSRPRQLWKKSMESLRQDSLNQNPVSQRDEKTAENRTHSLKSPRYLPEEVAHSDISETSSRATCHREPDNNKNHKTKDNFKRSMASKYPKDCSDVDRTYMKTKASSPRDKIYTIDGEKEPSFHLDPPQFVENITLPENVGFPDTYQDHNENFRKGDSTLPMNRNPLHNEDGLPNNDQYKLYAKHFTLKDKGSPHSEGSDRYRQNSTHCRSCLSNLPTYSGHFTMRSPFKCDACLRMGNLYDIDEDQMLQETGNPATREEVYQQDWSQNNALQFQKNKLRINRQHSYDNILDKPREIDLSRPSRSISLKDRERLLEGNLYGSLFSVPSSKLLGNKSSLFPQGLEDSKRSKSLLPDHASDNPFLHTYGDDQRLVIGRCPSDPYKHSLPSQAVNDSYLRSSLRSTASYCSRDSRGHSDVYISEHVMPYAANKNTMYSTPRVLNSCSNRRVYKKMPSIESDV

Turning to `O=C(O)c1ccc(-n2c(/C=C/c3cccc([N+](=O)[O-])c3)nc3ccc(Cl)cc3c2=O)cc1` [(E)-4-(6-Chloro-2-(3-nitrostyryl)-4-oxoquinazolin-3(4H)-yl)-benzoic Acid], the IC50 on Glutamate receptor 1 stood at 7 µM; in test [1] it was 13 µM; in test [2] it was 16 µM; in test [3], 2 µM.

For orientation: IC50 means the concentration needed to halve the response being measured.
